# dFosB activator = enhances mouse delta FosB homodimer DNA binding; P13346; purified delta FosB, TAMRA-CDK5 oligo fluorescence polarization; percent of positive-control signal above neutral wells; activation, % at 25 µM; 0.99% of 340,000 active; AID 493131;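 active = mean activation above about 17%, with every replicate also reaching it, limit read from the data, passing the limit was not always enough; inconclusive = only one of the two conditions met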
# Target sequence (P13346 whole entry, looked up): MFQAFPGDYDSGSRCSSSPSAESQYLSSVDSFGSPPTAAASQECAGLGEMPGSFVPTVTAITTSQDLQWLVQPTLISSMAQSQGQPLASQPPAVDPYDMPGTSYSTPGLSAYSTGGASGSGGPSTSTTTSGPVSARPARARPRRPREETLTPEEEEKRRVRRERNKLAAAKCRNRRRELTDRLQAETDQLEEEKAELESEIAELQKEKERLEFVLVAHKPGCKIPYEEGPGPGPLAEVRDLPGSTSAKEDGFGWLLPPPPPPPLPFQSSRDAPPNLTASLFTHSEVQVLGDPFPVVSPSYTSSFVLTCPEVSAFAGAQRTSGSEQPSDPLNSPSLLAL
# SR-BI uptake up = enhances SR-BI lipid uptake from DiI-HDL. CHO ldlA[mSR-BI] cells, DiI-HDL uptake fluorescence, 3 h; 100 = double the neutral-control signal. activation, % at 12.5 µM. 0.096% of 320,000 active. AID 504775;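 active = mean replicate activation of at least 60% and every replicate at or above 60%; inconclusive = mean or all-replicate condition met, but not both; inactive = mean below 60% and not all replicates reaching 60%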;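 note: 0% = median plate neutral-control signal and 100% = twice that signal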
#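 Material: SR-BI-overexpressing, LDLR-lacking CHO cells; schedule: compound exposure 3 h, 37 °C; reagent: DiI-labelled HDL at 10 µg/mL final; technique: bottom-read fluorescence, 550/595 nm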
# CDK5 inh = CDK5/p35 (human) kinase inhibition. inhibition, % at 10 µM. 0.01% of 330,000 active. Q00535+Q15078. Recombinant CDK5/p35, ADP-Glo luminescence, 60 min;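 active = highest replicate inhibition of at least 50% and at least 75% of replicates reaching 50%; inconclusive = only one of the two criteria met; inactive = both criteria failed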;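 note: plate controls were DMSO neutral control for no effect and GW8510 at 10 µM for full effect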
# SR-BI HDL uptake = inhibitors of mouse SR-BI mediated HDL lipid uptake. ldlA[mSR-BI] CHO cells, DiI-HDL uptake fluorescence, 3 h. inhibition, % at 12.5 µM. 0.96% of 320,000 active;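 active = mean replicate inhibition of at least 70% and a set share of replicates each scoring 70 or more; inconclusive = meets just one of the two criteria; inactive = fails both criteria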;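 note: 0% = median of neutral control wells and 100% = median of positive control wells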
# The depositor's hits bear a star; ? = inconclusive; . = not tested or not shown. The list is not random: actives were taken first. Their share in the collection is about 2%.
SMILES,dFosB activator,SR-BI uptake up,CDK5 inh,SR-BI HDL uptake
O=C(Nc1ccc(Cl)c(Cl)c1)N1CCSCC1,-6.0,319.7*,0.3,-319.7
CC(C)(OC(=O)c1cccs1)c1cc2ccccc2c(=O)o1,-4.9,19.8,-1.9,-19.8
CCN(C(=O)COC(=O)/C=C/c1ccc2c(c1)OCO2)c1c(N)n(Cc2ccccc2)c(=O)[nH]c1=O,164.4*,-10.6,-0.3,10.6
NC(=S)n1[nH]c(-c2ccc([N+](=O)[O-])cc2)c(N=Nc2ccccc2[N+](=O)[O-])c1=O,-2.1,-89.3,-1.8,89.3*
O=C(Nc1ccc(Cl)c(Cl)c1)Nc1ccc(N2CCCC2)c(S(=O)(=O)Nc2ccccc2Cl)c1,1.3,-86.3,-0.1,86.3*
CN1C(=O)C(C)(C)c2cc(S(=O)(=O)NCc3ccc(C(=O)NCc4ccco4)cc3)ccc21,-12.2,3.3,1.3,-3.3
Cc1c(N=Nc2c(-c3ccc([N+](=O)[O-])cc3)[nH]n(C(N)=S)c2=O)cccc1[N+](=O)[O-],-2.5,-91.7,0.6,91.8*
COc1ccc(NC(=O)CCCN2C(=O)C(c3ccccc3)Oc3cccnc32)cc1OC (stereo not drawn),-0.6,-36.0,-3.4,36.0
O=C(N/N=C/c1cc(Cl)ccc1O)c1cccnc1,-10.0,-70.0,0.4,70.0*
O=C(NNC(=O)c1cc(Cl)ccc1O)c1cccc(S(=O)(=O)N2CCOCC2)c1,-5.0,-106.9,-2.5,106.9*
O=C(N/N=C/c1cc(Cl)cc(Cl)c1O)c1ccncc1,-7.3,-131.7,1.5,131.7*
O=C(N/N=C/c1ccc(OC(F)F)cc1)c1ccc(CSc2nc3ccccc3[nH]2)cc1,?,-81.7,2.0,81.7*
Cc1cc(OCC(O)CN(C)C(=O)C(C)Oc2ccccc2)ccc1Cl (stereo not drawn),-1.7,-24.7,0.6,24.7
COc1cccc(CNC(=O)CCC2CCCN(C(=O)c3cccnc3SC)C2)c1 (stereo not drawn),-0.6,13.1,0.6,-13.1
O=C(N1CCN(S(=O)(=O)c2ccc(Cl)cc2)CC1)n1ccnc1,3.0,65.1*,-1.5,-65.1
Cc1cc(/C=N\NC(=O)COc2cccc3cccnc23)c(C)n1-c1ccc(Br)cc1,-12.7,-21.1,-0.7,21.1
O=C(N/N=C/c1ccccc1OCc1ccccc1)c1cccs1,0.2,-75.6,1.2,75.6*
Cc1c(CNCCc2ccccc2Cl)c(C(=O)O)c(C)n1-c1ccccc1,-6.3,169.1*,-3.4,-169.1
CC(C)NC(=O)c1cc2c(-c3ccc(Cl)cc3)nn(C)c2s1,-14.2,-45.9,0.0,45.9
CCn1c(SCC(=O)Nc2cccc(NC(C)=O)c2)nc2c([nH]c3ccccc32)c1=O,9.0,-2.2,0.3,2.2
O=C(CSc1ccccc1)NNC(=O)c1ccccc1O,-2.2,-44.3,-3.5,44.3
COc1ccc(OC)c(NC(=O)c2ccc(OCC(=O)N3CCOCC3)c(OC)c2)c1,-7.6,-72.5,-0.6,72.5*
O=C(Nc1ccc2oc(-c3ccccc3Cl)nc2c1)c1cncc(Br)c1,64.0*,-37.3,-0.1,37.3
Cc1ccc(S(=O)(=O)N2CCN(C)CC2)cc1C,-3.9,-23.3,1.0,23.3
COc1cc(/C=N/NC(=O)c2cccnc2)ccc1OC(=O)c1cc(OC)c(OC)c(OC)c1,-11.6,-73.4,1.1,73.4*
SMILES,dFosB activator,SR-BI uptake up,CDK5 inh,SR-BI HDL uptake
NNC(=O)c1cc(C23CC4CC(CC(C4)C2)C3)nc2ccccc12,2.7,-88.8,0.3,88.8*
CCN(c1ccccc1)S(=O)(=O)c1cccc(C(=O)NCc2ccccn2)c1,-5.2,4.6,1.0,-4.6
COc1ccc2c(c1)[nH]c1c(=O)n(/N=C/c3ccc(OC)c(COc4ccccn4)c3)cnc12,10.8,20.1,0.2,-20.1
O=C(N/N=C/c1ccc(Cl)cc1Cl)c1cccc(N2CCCC2=O)c1,-7.8,-84.8,0.2,84.8*
COC(=O)c1sc(NC(=O)c2cccc([N+](=O)[O-])c2)c(C(N)=O)c1C,5.8,-12.9,0.0,12.9
Cc1cc(C(=O)NCc2csc(-c3ccccc3)n2)no1,-8.7,14.0,0.1,-14.0
CC(C)OC(=O)c1cc(C(=O)c2cc(F)ccc2O)coc1=N,-9.0,4.1,-0.2,-4.1
COc1ccc(COc2cc(-c3cccc(OC)c3)nc3ccc(NC(C)=O)cc23)cc1,0.1,-32.9,1.0,32.9
N#C/C(=N\Nc1ccccc1F)c1nc(-c2ccccc2)cs1,-5.5,-71.3,1.4,71.3*
COc1cc(NC(=O)c2cccs2)ccc1NC(=O)Cc1ccccc1,-1.8,-59.7,-0.6,59.7

# Screens (PubChem)
